Measurements from ChEMBL document CHEMBL2146419, “Effects of polyphenol compounds on influenza A virus replication and definition of their mechanism of action” (Bioorg Med Chem, 2012).
Calls of active or inactive are those of the source. No cut-off for these calls is given here.

Columns and labels:
[1] = system: MDCK; test: Cytotoxicity against dog MDCK cells assessed as morphological alterations at 40 ug/mL incubated for 24 hrs followed by compound wash out measured after 24 hrs by microscopic analysis; assay type: cell-based, Canis lupus familiaris
How it was run: (§1)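 Confluent MDCK monolayers plated at 2×10^5/ml were treated after 24 h with compound at 5–40 μg/ml and incubated a further 24 h. Assessed by microscopic examination of morphology, Trypan blue exclusion for viability, and cell counts for multiplication rate.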

[2] = system: Influenza A virus; test: Antiviral activity against Influenza virus A/Puerto Rico/8/34 H1N1 infected in dog MDCK cells incubated for 1 hr prior to infection by hemagglutininating unit assay; assay type: functional, organism-based; details: A/Puerto Rico/8/1934(H1N1)
How it was run: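 Timing variants, each read by HAU of virus yield from MDCK cells: PR8 stock preincubated 1 h with compound before infection; compound present only during the 1 h adsorption; or cells pretreated overnight with washout just before viral challenge.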

[3] = system: Influenza A virus; test: Antiviral activity against Influenza virus A/Puerto Rico/8/34 H1N1 infected in dog MDCK cells at 20 ug/mL incubated for 2 hrs post-infection followed by compound washout measured after 24 hrs by hemagglutininating unit assay; assay type: functional, organism-based; details: A/Puerto Rico/8/1934(H1N1)
How it was run: (§2)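 Compound added to PR8-infected MDCK cells immediately after virus challenge, then removed at 2, 4, 6, 8 or 24 h p.i. Supernatant virus yield was measured by HAU at 24 h p.i. and expressed as a percentage of DMSO-treated control infected cells. Means of two experiments, each in duplicate.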

[4] = system: Influenza A virus; test: Antiviral activity against Influenza virus A/Puerto Rico/8/34 H1N1 infected in dog MDCK cells at 20 ug/mL incubated for 4 hrs post-infection followed by compound washout measured after 24 hrs by hemagglutininating unit assay; assay type: functional, organism-based; details: A/Puerto Rico/8/1934(H1N1); how it was run: as §2
[5] = system: Influenza A virus; test: Antiviral activity against Influenza virus A/Puerto Rico/8/34 H1N1 infected in dog MDCK cells at 20 ug/mL incubated for 8 hrs post-infection followed by compound washout measured after 24 hrs by hemagglutininating unit assay relative to control; assay type: functional, A/Puerto Rico/8/1934(H1N1); how it was run: as §2
[6] = system: Influenza A virus; test: Antiviral activity against Influenza virus A/Puerto Rico/8/34 H1N1 infected in dog MDCK cells at 20 ug/mL incubated for 24 hrs post-infection followed by compound washout measured after 24 hrs by hemagglutininating unit assay relative to control; assay type: functional, A/Puerto Rico/8/1934(H1N1); how it was run: as §2
[7] = system: Influenza A virus; test: Antiviral activity against Influenza virus A/Puerto Rico/8/34 H1N1 infected in dog MDCK cells assessed as reduction in hemagglutininin expression at 20 ug/mL after 24 hrs by immunoblotting analysis relative to control; assay type: functional, A/Puerto Rico/8/1934(H1N1); set-up: scale not given: the % may be the effect or the level left
How it was run: (§3)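 PR8-infected MDCK cells, untreated or treated, were lysed at 24 h. Homogenates were run on 12% gels under reducing conditions, blotted to nitrocellulose and probed with goat polyclonal anti-influenza antibodies. Densitometry was expressed as the ratio of each viral protein to actin, relative to untreated infected cells.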

[8] = system: Influenza A virus; test: Antiviral activity against Influenza virus A/Puerto Rico/8/34 H1N1 infected in dog MDCK cells assessed as reduction in nucleoprotein expression at 20 ug/mL after 24 hrs by immunoblotting analysis relative to control; assay type: functional, organism-based; details: A/Puerto Rico/8/1934(H1N1); how it was run: as §3
[9] = system: Influenza A virus; test: Antiviral activity against Influenza virus A/Puerto Rico/8/34 H1N1 infected in dog MDCK cells assessed as reduction in neuraminidase expression at 20 ug/mL after 24 hrs by immunoblotting analysis relative to control; assay type: functional, A/Puerto Rico/8/1934(H1N1); set-up: scale not given: the % may be the effect or the level left; how it was run: as §3
[10] = system: Influenza A virus; test: Antiviral activity against Influenza virus A/Puerto Rico/8/34 H1N1 infected in dog MDCK cells assessed as reduction in matrix protein 1 expression at 20 ug/mL after 24 hrs by immunoblotting analysis relative to control; assay type: functional, A/Puerto Rico/8/1934(H1N1); set-up: scale not given: the % may be the effect or the level left; how it was run: as §3
[11] = target: T1, Protein kinase C (PKC) (Homo sapiens) (UniProt O94806+P41743+P17252+P05129+Q05655+P05771+Q05513+Q02156+P24723+Q15139+Q04759); test: Inhibition of PKC-mediated p38MAPK phosphorylation in human NCI-H292 cells infected with Influenza virus A/Puerto Rico/8/34 H1N1 measured at 6 hrs post-infection by immunoblotting analysis; assay type: cell-based
How it was run: (§4)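 NCI-H292 cells, mock- or PR8-infected at 1 M.O.I., were treated and lysed 6 h p.i. Lysates were run on 10% SDS–PAGE and blotted with rabbit anti-phospho-PKD, -ERK1/2, -p38MAPK or -JNK antibodies. Membranes were then stripped and reprobed for the corresponding total proteins.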

[12] = target: T1, Protein kinase C (PKC) (Homo sapiens); test: Inhibition of PKC-mediated ERK2 phosphorylation in human NCI-H292 cells infected with Influenza virus A/Puerto Rico/8/34 H1N1 measured at 6 hrs post-infection by immunoblotting analysis; assay type: cell-based; how it was run: as §4
[13] = system: MDCK; test: Cytotoxicity against dog MDCK cells assessed as morphological alterations at 20 to 40 ug/mL incubated for 24 hrs followed by compound wash out measured after 24 hrs by microscopic analysis; assay type: cell-based, Canis lupus familiaris; how it was run: as §1
[14] = system: Influenza A virus; test: Antiviral activity against Influenza virus A/Puerto Rico/8/34 H1N1 infected in dog MDCK cells assessed as inhibition of viral replication at 10 ug/mL incubated at 1 hr post-infection measured after 24 hrs by hemagglutininating unit assay relative to control; assay type: functional; details: A/Puerto Rico/8/1934(H1N1)
How it was run: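 MDCK cells infected with PR8; 1 h after adsorption they were washed, and compound (5–20 μg/ml) or DMSO was added and kept on throughout. Virus released into the supernatant was titrated by HAU assay 24 h p.i. Yield is a percentage of control infected cells given 0.02% DMSO. Means of four experiments, each in duplicate.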

[15] = system: Influenza A virus; test: Antiviral activity against Influenza virus A/Puerto Rico/8/34 H1N1 infected in dog MDCK cells at 10 ug/mL incubated for 2 hrs post-infection followed by compound washout measured after 24 hrs by hemagglutininating unit assay; assay type: functional, organism-based; details: A/Puerto Rico/8/1934(H1N1); how it was run: as §2
[16] = system: Influenza A virus; test: Antiviral activity against Influenza virus A/Puerto Rico/8/34 H1N1 infected in dog MDCK cells at 10 ug/mL incubated for 4 hrs post-infection followed by compound washout measured after 24 hrs by hemagglutininating unit assay; assay type: functional, organism-based; details: A/Puerto Rico/8/1934(H1N1); how it was run: as §2
[17] = system: Influenza A virus; test: Antiviral activity against Influenza virus A/Puerto Rico/8/34 H1N1 infected in dog MDCK cells at 10 ug/mL incubated for 6 hrs post-infection followed by compound washout measured after 24 hrs by hemagglutininating unit assay relative to control; assay type: functional, A/Puerto Rico/8/1934(H1N1); how it was run: as §2
[18] = system: Influenza A virus; test: Antiviral activity against Influenza virus A/Puerto Rico/8/34 H1N1 infected in dog MDCK cells at 10 ug/mL incubated for 8 hrs post-infection followed by compound washout measured after 24 hrs by hemagglutininating unit assay relative to control; assay type: functional, A/Puerto Rico/8/1934(H1N1); how it was run: as §2
[19] = system: Influenza A virus; test: Antiviral activity against Influenza virus A/Puerto Rico/8/34 H1N1 infected in dog MDCK cells at 10 ug/mL incubated for 24 hrs post-infection followed by compound washout measured after 24 hrs by hemagglutininating unit assay relative to control; assay type: functional, A/Puerto Rico/8/1934(H1N1); how it was run: as §2
[20] = system: Influenza A virus; test: Antiviral activity against Influenza virus A/Puerto Rico/8/34 H1N1 infected in dog MDCK cells assessed as reduction in hemagglutininin expression at 10 ug/mL after 24 hrs by immunoblotting analysis relative to control; assay type: functional, organism-based; details: A/Puerto Rico/8/1934(H1N1); how it was run: as §3
[21] = system: Influenza A virus; test: Antiviral activity against Influenza virus A/Puerto Rico/8/34 H1N1 infected in dog MDCK cells assessed as reduction in nucleoprotein expression at 10 ug/mL after 24 hrs by immunoblotting analysis relative to control; assay type: functional, organism-based; details: A/Puerto Rico/8/1934(H1N1); how it was run: as §3
[22] = system: Influenza A virus; test: Antiviral activity against Influenza virus A/Puerto Rico/8/34 H1N1 infected in dog MDCK cells assessed as reduction in neuraminidase expression at 10 ug/mL after 24 hrs by immunoblotting analysis relative to control; assay type: functional, A/Puerto Rico/8/1934(H1N1); set-up: scale not given: the % may be the effect or the level left; how it was run: as §3
[23] = system: Influenza A virus; test: Antiviral activity against Influenza virus A/Puerto Rico/8/34 H1N1 infected in dog MDCK cells assessed as reduction in matrix protein 1 expression at 10 ug/mL after 24 hrs by immunoblotting analysis relative to control; assay type: functional, organism-based; details: A/Puerto Rico/8/1934(H1N1); how it was run: as §3

`O=C1/C(=C/c2ccc(O)c(O)c2)COC/C1=C\c1ccc(O)c(O)c1` was tested, and the Activity [1] was “Toxic”, the Activity [2] was “inactive” and the Activity [3] was “inactive”. The Activity [4] was “inactive”, the Activity [5] was 55% and the Activity [6] was 75%. For the same compound, the Activity [7] was 25%, the Activity [8] was “Active” and the Activity [9] was 56%. For the same compound, the Activity [10] was 62%, the inhibition [11] was “Active” and the inhibition [12] was “inactive”.
`O=C(/C=C/c1ccc(O)cc1)c1ccc(O)cc1O` [ISOLIQUIRITIGENIN] was tested, and the Activity [13] was “Toxic”, the inhibition at 10 µg/mL [14] was 75% and the Activity [2] was “inactive”. For the same compound, the Activity [15] was “inactive”, the Activity [16] was “inactive” and the Activity [17] was 30%. The Activity [18] was 55%, the Activity [19] was 75% and the Activity [20] was “inactive”. For the same compound, the Activity [21] was “inactive”, the Activity [22] was 42% and the Activity [23] was “inactive”. The inhibition [11] was “Active” and the inhibition [12] was “inactive”.
